Shown are actives, neighbours in structure and some others; about 9.2% of the full set was active somewhere.
H69AR growth 86K: growth inhibitors of human H69AR lung tumor cells | H69AR lung tumor viability, ATP luminescence, 72 h; stronger effect = lower value | viability, % at 10 µM | 6% of 85,000 active;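 active = viability at or below 40%; inactive = viability above 40%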;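 also: multidrug resistant small cell line overexpressing MRP-1 efflux transporter; 100% = mean luminescence of untreated control wells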
ERb SRC1 inh: blocks coactivator binding to human estrogen receptor beta | Q92731 | TR-FRET ER-beta LBD / SRC1-Cy5 peptide binding; receptor agonist-loaded with 1 µM estradiol | inhibition, % at 25.6 µM | 1.3% of 86,000 active;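 active = compounds whose percent inhibition of the receptor-coactivator binding signal exceeds about 50% in the single-dose screen, limit read from the data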;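 also: 0% = receptor plus peptide wells without compound and 100% = peptide-only wells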
Target sequence (Q92731 whole entry, looked up, the tested form may be a part): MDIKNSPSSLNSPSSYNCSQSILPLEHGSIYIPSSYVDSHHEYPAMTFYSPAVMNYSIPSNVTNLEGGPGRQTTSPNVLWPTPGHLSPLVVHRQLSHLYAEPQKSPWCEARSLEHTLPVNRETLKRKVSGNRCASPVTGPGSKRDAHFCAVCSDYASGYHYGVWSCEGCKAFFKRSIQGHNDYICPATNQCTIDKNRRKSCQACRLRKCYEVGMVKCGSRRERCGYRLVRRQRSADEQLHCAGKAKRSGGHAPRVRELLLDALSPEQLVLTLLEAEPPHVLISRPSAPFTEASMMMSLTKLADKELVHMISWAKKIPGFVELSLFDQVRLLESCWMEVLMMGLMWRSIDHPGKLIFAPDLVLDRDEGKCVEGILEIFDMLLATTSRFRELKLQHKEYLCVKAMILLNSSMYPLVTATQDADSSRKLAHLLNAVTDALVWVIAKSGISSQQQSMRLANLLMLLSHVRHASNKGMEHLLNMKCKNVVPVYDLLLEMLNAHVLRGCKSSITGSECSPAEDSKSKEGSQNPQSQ
ERa SRC1 pot: ER-alpha (human) coactivator binding potentiation | TR-FRET ERalpha-LBD/SRC-Cy5 coactivator binding, 2 h; 100 = basal binding, no effect | P03372 | 1.3% of 86,000 active | coactivator binding (% of control), % at 25.6 µM; in the data active = activity above about 200%;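 also: binding measured in presence of low estradiol as agonist stimulus; 0% = peptide alone without receptor and 100% = receptor with peptide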
ERa SRC1 inh: ER-alpha (human) coactivator binding inhibition. P03372. TR-FRET ER-alpha LBD / SRC-1 peptide, estradiol-bound. inhibition, % at 25.6 µM. 1.7% of 86,000 active. AID 629; in the data active = inhibition above about 50%;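 also: 0% = receptor plus peptide control and 100% = peptide only without receptor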
HUVEC inhibit: blocks proliferation of human endothelial cells; 1.1% of 86,000 active; HUVEC proliferation, CellTiter-Glo luminescence, 72 h; stronger effect = lower value; viability, % at 10 µM (by protocol); AID 648;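 active = viability at or below 30%; inactive = viability above 30%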;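 also: 100% = median luminescence of DMSO-only cell control wells on each plate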
Fibroblast inh: blocks proliferation of human lung fibroblasts. 1.1% of 85,000 active. viability, % at 10 µM. LL 47 human lung fibroblast viability, ATP luminescence; stronger effect = lower value;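 active = viability at or below 50% in the single dose screen; inactive = viability above 50%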;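 also: compound exposure lasted 72 h before the ATP readout; 100% = median luminescence of untreated cell-only wells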
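Test system: LL 47 human lung fibroblasts / Quantity: 1,150 cells in each well / Medium: IMEM growth medium with 15% fetal bovine serum / Incubation: 72 h compound exposure at 37 °C after overnight plating / Detection: CellTiter-Glo luminescence measuring cellular ATP / Read-out: % viability versus median cells-only luminescence / Benchmarks: cell-only wells, no compound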
An asterisk follows results filed as active; nt = no result given; [ ] = remark or other dose.

SMILES	H69AR growth 86K	ERb SRC1 inh	ERa SRC1 pot	ERa SRC1 inh	HUVEC inhibit	Fibroblast inh
COc1cccc2cc(C(=O)NCc3ccccn3)c(=O)oc12	96	-29	97	-35	96	97
CC(=O)COc1ncn(-c2ccccc2)n1	99	11	111	-1	106	100
CCC/S(CC1CC1(Cl)Cl)=N\S(=O)(=O)c1ccc(C)cc1 (configuration not stated)	105	1	108	-4	81	96
CCOC(=O)Cc1c(C)nc2c(-c3ccc(OC)cc3)c(C)nn2c1C	23*	-4	100	-1	71	77
CS(=O)(=O)N1CCN(c2ccccc2NC(=O)Cc2ccc(Cl)cc2)CC1	64	1	948*[fluorescence artefact?]	-5	95	101
Cn1c(Cc2ccccc2)nnc1SCC(=O)c1cccs1	73	-7	91	57*	93	96
Cc1ccc(S(=O)(=O)Cn2cnnn2)cc1	92	4	88	6	86	98
O=C1c2ccccc2C(=O)N1Cc1nc2ccccc2c(=O)n1Cc1ccco1	80	58*[fluorescence artefact?]	249*	59*[fluorescence artefact?]	62	91
Cc1nc(SCc2ccccc2)c(C(F)(F)F)c(=O)[nH]1	83	-7	116	4	80	93
NC(=O)c1c(NC(=O)c2cc3ccccc3o2)sc2c1CCC2	24*	53*	197	62*	62	82
O=C1CCC(=O)N1c1cccc(-c2nc3ccccc3o2)c1	98	-3	137	-4	106	108
Cc1nc(N2CCN(C(=O)c3ccc(Cl)cc3)CC2)c(C#N)c2c1COC(C)(C)C2	37*	-29	105	-24	99	95
COC(=O)c1ccc(CSc2ncnc3c2oc2ccccc23)o1	64	56*[fluorescence artefact?]	234*[fluorescence artefact?]	41	90	101
CCOC(=O)N1c2ccccc2C=CC1OCC (configuration not stated)	92	-3	619*	-3	90	97
CC(=O)NC(Cc1ccccc1C)C(=O)NC1CCN(c2c3c(nc4ncnn24)CCC3)CC1 (configuration not stated)	89	0	117	9	97	102
CCn1cc(Cl)c(C(=O)Nc2nc3ccccc3n2CCN2CCCCC2)n1	84	-10	106	-5	93	94
Cc1sc(NC(=O)CSc2nnc(COc3ccccc3)n2C)c(C#N)c1C	53	3	131	1	60	92
CC(/C=C/c1ccc2c(c1)OCO2)=N\NC(=O)c1cccc([N+](=O)[O-])c1	7.3*	17	58	68*[fluorescence artefact?]	31	28*
CC(=O)N1CCN(c2ccccc2NC(=O)COc2ccc(Br)cc2)CC1	89	-9	117	-9	88	96
Cc1oc2c(cc(NS(=O)(=O)c3ccc4c5c(cccc35)C(=O)N4)c3ccccc32)c1C(=O)OC(C)C	31*	57*	20	93*[fluorescence artefact?]	63	90
CCC(Cc1ccccc1)NC(=O)CCn1cccc1 (configuration not stated)	97	-11	112	-16	100	90
CCOc1cc2c3c(c1)C1(C(=O)N3C(C)(C)C=C2C)C(C#N)=C(N)Oc2cc(O)ccc21 (configuration not stated)	33*	15	76	12	46	83
CCNc1nc(Oc2ccccc2)nc(OC(C)C(=O)OCC)n1 (configuration not stated)	72	-8	108	-12	95	92
C=CCn1c(=O)c2c3c(sc2n2c(Nc4ccc(OC)cc4)nnc12)CCCC3	90	-2	89	1	78	95
O=C(O)c1ccccc1S	97	0	105	-2	105	91
SMILES	H69AR growth 86K	ERb SRC1 inh	ERa SRC1 pot	ERa SRC1 inh	HUVEC inhibit	Fibroblast inh
C=CCOC(=O)C1=C(C)NC(SC)=C(C#N)C1c1cccs1 (configuration not stated)	20*	-1	84	-10	55	65
O=C(N1CCCC1)n1c(Cc2ccccc2)nc2ccccc21	109	-4	97	-5	100	101
Cc1ccc2cc(CCNS(=O)(=O)c3ccc(F)cc3)c(=O)[nH]c2c1	95	-3	216*	3	94	94
O=C(Cc1cccs1)Nc1ccc(-c2nnn(CC(=O)N3CCOCC3)n2)cc1	88	93*	16	96*[fluorescence artefact?]	88	95
Cc1c(C(=O)/C=C/c2cccs2)oc2ccc(F)cc12	21*	8	81	-6	85	89
CCc1ccc2[nH]c(=O)c(CN(CCCN3CCOCC3)C(=O)Nc3ccc(Cl)cc3)cc2c1	27*	-4	106	-1	28*	77
c1ccc(-c2cc3c(ccc4nonc43)nn2)cc1	101	-1	119	-7	94	nt
CCn1c(SCc2cc(=O)[nH]c3ccccc23)nc2c1c(=O)n(C)c(=O)n2C	84	3	92	23	94	88
COc1cc(/C=N/NC(=Nc2ccc(C)cc2)c2nc3ccccc3s2)ccc1O	35*	21	105	16	88	82
C=CCN=C(NC#N)SCC(=O)c1cccc(OC)c1	35*	-15	105	-17	96	92
Cc1cc(C)c(NC(=O)COc2ccccc2C(=O)Nc2ccc3c(c2)oc2ccccc23)c(C)c1	26*	8	113	-5	82	47*
COc1cc(C(=O)Oc2c(CN3CCOCC3)cc(Cl)c3cccnc23)cc(OC)c1OC	2.1*	5	218*	-10	82	4.7*
COc1ccc(-c2nnc3sc(CN4C(=O)c5ccccc5C4=O)nn23)cc1	94	8	227*	16	80	100
Cc1ccc(C2=NC(C)(C)N=C2SCC(=O)Nc2ccc(Cl)cc2)cc1	92	-7	93	-3	90	93
Cc1c(C(=O)OCC2CCCO2)[nH]c2c1C(=O)CC(c1ccco1)C2 (configuration not stated)	28*	50*[fluorescence artefact?]	65	54*	57	57
CC(C)Cc1nc(N2CCN(C(=O)c3ccco3)CC2)c(C#N)c2c1CCC2	94	-3	64	7	96	102
CC(C)(C)N1CC(COc2ccccc2)OC1=O (configuration not stated)	95	-5	118	-6	107	95
CCOC(=O)Cn1c(CN2CCN(c3cccc(Cl)c3)CC2)nc2c1c(=O)[nH]c(=O)n2C	41	71*[fluorescence artefact?]	123	-3	76	101
Cc1ccc(C)c(NC(=O)c2nnn(Cc3ccccc3C)c2N)c1	92	1	103	0	90	96
Cn1c(Cl)cnc1C1CC(=O)c2cc(Cl)ccc2O1 (configuration not stated)	0.2*	-3	121	0	39	16*
COc1ccc(CCNC(=O)NC23CC4CC(CC(C4)C2)C3)cc1OC	98	-7	109	-4	108	96
Cc1cc(C)c(C(=O)c2ccc(C(=O)N(C(C)C)C(C)C)cc2)c(C)c1	24*	-1	79	-2	92	84

High-throughput results from PubChem BioAssay.
